Data on seven molecules can be found in ChEMBL document CHEMBL4765373, “Design, synthesis and biological evaluation of rasagiline-clorgyline hybrids as novel dual inhibitors of monoamine oxidase-B and amyloid-β aggregation against Alzheimer's disease” (Eur J Med Chem, 2020).

For series [1], the target named is T1, MAO-A (Homo sapiens, UniProt P21397).
T1 sequence (P21397 whole entry): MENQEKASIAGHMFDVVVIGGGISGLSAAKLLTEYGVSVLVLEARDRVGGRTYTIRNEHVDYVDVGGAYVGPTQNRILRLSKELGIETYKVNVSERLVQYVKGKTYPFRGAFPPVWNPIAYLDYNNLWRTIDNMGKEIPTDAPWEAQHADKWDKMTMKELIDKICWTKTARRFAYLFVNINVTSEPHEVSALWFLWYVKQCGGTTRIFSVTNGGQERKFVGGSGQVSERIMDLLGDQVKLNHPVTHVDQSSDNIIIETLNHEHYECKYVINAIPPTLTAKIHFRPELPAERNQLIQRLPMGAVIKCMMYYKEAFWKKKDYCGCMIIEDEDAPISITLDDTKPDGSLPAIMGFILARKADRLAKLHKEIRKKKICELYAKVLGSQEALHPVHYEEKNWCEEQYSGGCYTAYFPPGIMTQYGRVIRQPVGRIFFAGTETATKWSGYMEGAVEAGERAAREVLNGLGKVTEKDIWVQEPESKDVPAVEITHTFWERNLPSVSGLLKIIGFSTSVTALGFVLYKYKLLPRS
Nature of the series: Inhibition of recombinant human MAOA expressed in baculovirus infected BTI insect cells at 100 uM using p-tyramine as substrate measured after 15 mins by Amplex red reagent based fluorescence assay relative to control. To be noted: probe p-tyramine. In short, it runs like this:
(§1)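 Recombinant human MAO-A or MAO-B with p-tyramine substrate; H2O2 production detected by Amplex Red. Compounds diluted in DMSO/PBS (final DMSO <0.1%) and incubated with enzyme and substrate 15 min at 37 °C in the dark. Fluorescence read at ex/em 545/590 nm; mean ± SD of three independent experiments.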

The target in series [2] is T2, Amine oxidase [flavin-containing] B (Homo sapiens, UniProt P27338).
T2 sequence (P27338 whole entry): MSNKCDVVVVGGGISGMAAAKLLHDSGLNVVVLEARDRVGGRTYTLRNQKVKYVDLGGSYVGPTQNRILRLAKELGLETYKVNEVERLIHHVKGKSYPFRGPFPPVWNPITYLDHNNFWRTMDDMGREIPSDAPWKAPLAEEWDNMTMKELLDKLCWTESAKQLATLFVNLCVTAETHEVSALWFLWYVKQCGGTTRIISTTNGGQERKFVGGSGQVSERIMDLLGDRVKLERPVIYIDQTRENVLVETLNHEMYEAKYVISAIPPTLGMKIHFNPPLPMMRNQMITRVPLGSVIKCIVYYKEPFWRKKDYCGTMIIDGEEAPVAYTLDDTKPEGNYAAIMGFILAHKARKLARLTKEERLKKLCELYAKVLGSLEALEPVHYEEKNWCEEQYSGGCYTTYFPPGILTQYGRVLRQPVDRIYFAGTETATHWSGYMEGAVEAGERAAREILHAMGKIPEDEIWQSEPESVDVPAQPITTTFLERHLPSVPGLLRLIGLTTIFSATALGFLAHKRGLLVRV
Nature of the series: Inhibition of recombinant human MAOB expressed in baculovirus infected BTI insect cells at 100 uM using p-tyramine as substrate measured after 15 mins by Amplex red reagent based fluorescence assay relative to control. The note with it: 0.25 h. In short, it runs like this: as §1

Series [3] is described as follows: in vitro. The note with it: PAMPA, pH 7.4.
For series [4], the species on record is Homo sapiens. As to the kind of experiment: Inhibition of self-induced amyloid beta (1 to 42) (unknown origin) peptide aggregation at 25 uM measured after 48 hrs by thioflavin-T fluorescence assay relative to control.
The species entered for series [5] is Homo sapiens. As to the kind of experiment: Inhibition of self-induced amyloid beta (1 to 42) (unknown origin) peptide aggregation assessed as reduction in number of amyloid beta aggregates by TEM analysis.
For series [6], the system named is SH-SY5Y. Nature of the series: Neuroprotective activity against 6-OHDA-induced cell death in human SH-SY5Y cells assessed as increase in cell survival at 1.563 to 25 uM incubated for 24 hrs by MTT assay. It is filed as functional, cell-based. The note with it: dose 1.563-25 µM. In short, it runs like this: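 SH-SY5Y cells co-incubated with 200 µM 6-OHDA and compound at 1.563, 3.125, 6.25, 12.5 or 25 µM for 24 h. Viability read by MTT assay against a 6-OHDA-only group. Means ± SEM of three independent experiments.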
In general terms: Tetrazolium assays rely on reduction of a dye to a coloured formazan, in cell work by metabolically active cells.

Series [7] is filed under the species Homo sapiens. Nature of the series: Selectivity index, ratio of IC50 for recombinant human MAOA expressed in baculovirus infected BTI insect cells to IC50 for recombinant human MAOB expressed in baculovirus infected BTI insect cells. In short, it runs like this:
as §1

Series [8] deals with T2, Amine oxidase [flavin-containing] B. As to the kind of experiment: biochemical. Type of series: cell-based, BTI.
Series [9] deals with SH-SY5Y. Nature of the series: Cytotoxicity against human SH-SY5Y cells assessed as reduction in cell viability at 25 uM after 24 hrs by MTT assay. Type of series: cell-based. In short, it runs like this: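 SH-SY5Y cells grown in DMEM with FBS, penicillin/streptomycin, 5% CO2, 37 °C. Seeded at 10,000 cells/well and exposed to compound (6.25–100 µM) for 24 h at 37 °C. MTT added for 4 h, formazan dissolved in DMSO, absorbance read at 570 nm (reference 630 nm). Mean ± SD of three independent experiments.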

Series [10] in a line: Cmax in Sprague-Dawley rat at 3 mg/kg, iv by LC-MS/MS analysis. It is filed as ADME, organism-based. On the set-up: route intravenous, dose 3 mg/kg. The note with it: in vivo. The procedure, abridged:
(§2)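 Male SD rats (n=3, 220 ± 20 g) dosed 3 mg/kg i.v. or 10 mg/kg by oral gavage. Plasma proteins precipitated with two volumes of 0.5% formic acid/acetonitrile; supernatant quantified by LC-MS/MS.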

The target in series [11] is T2, Amine oxidase [flavin-containing] B. Nature of the series: Competitive inhibition of recombinant human MAOB expressed in baculovirus infected BTI insect cells at 2.5 to 10 nM using varying levels of p-tyramine as substrate by Lineweaver-Burk plot analysis. The note with it: dose 2.5-10 nM. The procedure, abridged: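 Recombinant hMAO-B initial rates measured with and without inhibitor at 2.5, 5 and 10 nM. p-Tyramine substrate at 0.05, 0.1, 0.5, 1.0, 1.5 and 3.0 mM. H2O2 production read by Amplex Red fluorescence. Mechanism taken from overlaid Lineweaver–Burk reciprocal plots.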

Series [12] in a line: Half life in Sprague-Dawley rat at 3 mg/kg, iv by LC-MS/MS analysis. Type of series: ADME, organism-based. To be noted: in vivo. The procedure, abridged: as §2
Series [13] can be described thus: AUC (0 to infinity) in Sprague-Dawley rat at 3 mg/kg, iv by LC-MS/MS analysis. Type of series: ADME, organism-based. More on the design: time infinity, route intravenous, dose 3 mg/kg. The note with it: in vivo. The procedure, abridged: as §2
A short description of series [14]: Half life in Sprague-Dawley rat at 10 mg/kg, po administered via gavage by LC-MS/MS analysis. It is filed as ADME, organism-based. The note with it: in vivo. The procedure, abridged: as §2
A short description of series [15]: Cmax in Sprague-Dawley rat at 10 mg/kg, po administered via gavage by LC-MS/MS analysis. More on the design: route oral, dose 10 mg/kg. It is filed as ADME, organism-based. The note with it: in vivo. The procedure, abridged: as §2
Series [16] in a line: Tmax in Sprague-Dawley rat at 10 mg/kg, po administered via gavage by LC-MS/MS analysis. To be noted: in vivo. It is filed as ADME, organism-based. In short, it runs like this: as §2
Series [17] can be described thus: AUC (0 to infinity) in Sprague-Dawley rat at 10 mg/kg, po administered via gavage by LC-MS/MS analysis. It is filed as ADME, organism-based. More on the design: route oral, time infinity, dose 10 mg/kg. The note with it: in vivo. The procedure, abridged:
as §2

Series [18] is described as follows: Oral bioavailability in Sprague-Dawley rat at 10 mg/kg administered via gavage by LC-MS/MS analysis. Type of series: ADME, organism-based. The note with it: in vivo. The procedure, abridged:
as §2

Series [19] is described as follows: Clearance in Sprague-Dawley rat at 3 mg/kg, iv by LC-MS/MS analysis. It is filed as ADME, organism-based. To be noted: in vivo. The procedure, abridged: as §2

The source made the active and inactive calls. No cut-off for these calls is given here.

Usually inhibition stands for the share of the control response that was lost under treatment. Usually Papp stands for a coefficient for how fast a substance crosses the barrier. A higher Papp goes with fast passage. With `C#CCN(C)CCCCOc1ccc(C=O)c(OC)c1`, the inhibition at 0.25 h, 100 µM in series [1] came to 29.4%. Moreover, in series [2], the inhibition at 100 µM was 41.2%. The Papp at 16 h in [3] came to 13.1 ×10⁻⁶ cm/s. The inhibition in [4] came to 0.86%.
In the case of `COc1cc(/C=C/C(=O)CC(=O)/C=C/c2ccc(O)c(OC)c2)ccc1O`, in [5], the inhibition result was “Active”. In series [4], this molecule gave an inhibition of 46.1%.
Take `C#CCN[C@@H]1CCc2ccccc21` [RASAGILINE]: in series [1], the inhibition at 0.25 h, 100 µM came to 47.9%. Moreover, the result in series [6] was Active.
For orientation: IC50 means the concentration at which inhibition is half-maximal. A lower IC50 goes with inhibition by little substance. Take `C#CCN(C)CCCCCCOc1ccc2c(c1)OCCC2=O`: the inhibition at 0.25 h, 100 µM in series [1] was found to be 34.1%. The Ratio IC50 in [7] is over 855. In series [8], half-maximal inhibition (IC50) was put at 117 nM. The Papp at 16 h in series [3] came to 8.54 ×10⁻⁶ cm/s. Moreover, the inhibition in series [4] came out at 0.66%.
For `C#CCN(C)CCCCCCOc1ccc2c(c1)CCCC2=O`, the inhibition at 0.25 h, 100 µM in series [1] amounted to 25%. Also, in series [7], the Ratio IC50 was over 751. Besides, the IC50 in [8] stood at 133 nM. The Papp at 16 h in series [3] was 8.58 ×10⁻⁶ cm/s. The molecule further registered an inhibition in series [4] of 18.1%.
As a reminder, the Cmax is the peak of the concentration-time curve. As a reminder, the half-life is how long it takes for the measured level to halve. Low readings indicate rapid decline, high ones slow decline. What is called AUC is concentration integrated over time. What is called Tmax is the time at which the peak concentration occurs. What is called AUC(0-inf) is total exposure, with the tail of the curve extrapolated. A low value points to less exposure. By bioavailability is commonly meant dose-corrected exposure relative to a reference, in per cent. A lower bioavailability goes with poor availability. As for `C#CCN(C)CCCCCOc1ccc2c(c1)OCCC2=O`, in series [9], the Activity entry is reported as “Non-Toxic”. The Cmax came to 639 ng/mL in series [10] and 142 ng/mL in series [15]. The “inhibition (INH)” value in [11] is given as “Active”. In [1], the inhibition at 0.25 h, 100 µM came out at 6.04%. Further, the inhibition entry in series [5] was “Active”. The half-life in [12] is 1.02 h; in series [14], 1.33 h. The Ratio IC50 in series [7] was > 2.5 10^4No_unit. Further, in series [13], the AUC stood at 247.74 ng·h/mL. For the same molecule, half-maximal inhibition in series [8] (IC50) required 4 nM. Moreover, the result in [6] was Active. Besides, in [16], the Tmax was found to be 0.3 h. In addition, in series [17], the AUC(0-inf) worked out at 268 ng·h/mL. In series [3], this molecule yielded a Papp at 16 h of 10.2 ×10⁻⁶ cm/s. The bioavailability in series [18] is 36.1%. The molecule further returned a CL in series [19] of 55.5 mL/min/kg. In series [4], this molecule registered an inhibition of 40.8%.
Turning to `C#CCN(C)CCCCCCOc1ccc(C=O)c(OC)c1`, the inhibition at 0.25 h, 100 µM in series [1] came to 37.4%. The Ratio IC50 in series [7] was over 181. Moreover, the IC50 in [8] came to 552 nM. In [3], this molecule displayed a Papp at 16 h of 11.2 ×10⁻⁶ cm/s. Besides, the inhibition in series [4] was 0.99%.
